{"data": "Measurements collected from several papers", "target": "Serine/threonine-protein kinase pim-1 (PIM1, Homo sapiens, UniProt P11309)", "note": "Compare with care: the assays were run in different laboratories."}
{"read-out": "enzyme activity", "action": "inhibitor", "tested at": "1 µM", "quantity": "inhibition", "value": "0%", "SMILES": "CC#CC(=O)N1CCC[C@H]1c1nc(-c2ccc(C(=O)Nc3ccccn3)cc2)c2c(N)nccn12"}
{"read-out": "cell-free assay", "tested at": "1 µM", "quantity": "remaining signal", "value": "59%", "SMILES": "C[C@H]1CC[C@H](n2c3cnccc3c3cnc(Nc4ccc5c(n4)CCN(C(=O)CO)C5)nc32)CC1"}
{"read-out": "enzyme activity", "action": "inhibitor", "tested at": "1 µM", "quantity": "activity vs control", "value": "101%", "SMILES": "CC(C)S(=O)(=O)c1ccc2nccc(Nc3ccc4sc(C5CCCC5)nc4c3)c2c1"}
{"read-out": "binding", "tested at": "0.1 µM", "quantity": "remaining binding", "value": "100%", "SMILES": "C1=C/COCc2cc(ccc2OCCN2CCCC2)Nc2nccc(n2)-c2cccc(c2)COC/1"}
{"read-out": "enzyme activity", "action": "inhibitor", "tested at": "1 µM", "quantity": "inhibition", "value": "6%", "SMILES": "C=CC(=O)N1CCC([C@@H]2CCNc3c(C(N)=O)c(-c4ccc(Oc5ccccc5)cc4)nn32)CC1"}
{"read-out": "binding", "tested at": "1 µM", "quantity": "remaining binding", "value": "119%", "SMILES": "COc1ccc2oc(-c3ccc4nc(N)oc4c3)c/c(=N\\c3ccccc3NC(=O)CCN)c2c1"}
{"read-out": "cell-free assay", "tested at": "1 µM", "quantity": "remaining signal", "value": "87%", "SMILES": "C#Cc1cnc(Nc2ccnc(CO)c2)nc1Nc1ccccc1S(C)(=O)=NC#N (centres unmarked)"}
{"read-out": "binding", "technique": "competition with immobilised ligand", "tested at": "0.5 µM", "quantity": "remaining binding", "value": "100%", "SMILES": "CCCCC(=O)Nc1ccc(-c2ccc3ncn(CCC)c(=O)c3c2)cn1"}
{"read-out": "enzyme activity", "action": "inhibitor", "technique": "ADP detection", "tested at": "20 µM", "quantity": "activity vs control", "value": "102%", "SMILES": "CC(=O)ON=C1C=CC(=C(C#N)c2ccccc2)C=C1"}
{"read-out": "binding", "tested at": "1 µM", "quantity": "remaining binding", "value": "100%", "SMILES": "CN1CCN(C(=O)c2ccc(NC(=O)Nc3ccc(N(C)c4ccnc(Nc5ccc(CS(C)(=O)=O)cc5)n4)cc3)cc2)CC1"}
{"read-out": "cell-free assay", "technique": "competition with immobilised ligand", "tested at": "25 µM", "quantity": "remaining binding", "value": "87%", "SMILES": "N#Cc1ccc(NC(=O)Nc2ccccc2)cc1"}
